Measured values published in PubChem BioAssay AID504383 (The Scripps Research Institute Molecular Screening Center, 2011).
Out of some 2,500 compounds screened, about 1,200 (48%) were called active. So high a share suggests a set chosen from earlier hits. The list shows a part of the results. Values without a mark were called inactive.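 Rule for the calls: active = mean activation above the low control average plus 3 SD, as set in the primary screen (cut at about 12% in these data); inactive = the rest.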

Target: Troponin I, cardiac muscle (Homo sapiens) + Troponin T, cardiac muscle (Homo sapiens) + Troponin C, slow skeletal and cardiac muscles (Homo sapiens) (UniProt P19429+P45379+P63316)
Assay: cardiac RTF calcium sensitivity activators, confirmation, biochemical, IANBD-TnC fluorescence, triplicate (AID 504383);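 note: 0% = DMSO at 0.472 mM calcium and 100% = DMSO at 2.9 mM calcium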
Conditions: IANBD-labeled cardiac RTF, Ca2+ sensitivity fluorescence; at 7.2 µM; stronger effect = higher value; scaled from EC20 to saturating calcium; tested at EC20 calcium, 0.472 mM
Summary of the method: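 Test system: labelled regulated thin filament protein complex. Dosing: single nominal compound dose of 7.2 µM. Benchmarks: EC20 and EC100 calcium wells. Read-out basis: fluorescence gain scaled between EC20 and EC100 calcium controls. Probe or stimulus: submaximal calcium at 0.472 mM (EC20). Technique: fluorescence. Times: 15 min compound exposure, 25 °C.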

SMILES | activation
C=CCN1C(=O)c2ccccc2NC1c1cc(Br)cs1 (stereo unspecified) | 53.6% (active)
Cc1cc(/C=C2/NC(=O)N(Cc3ccccc3F)C2=O)c(C)n1C | 25.1% (active)
Cc1ccccc1OCCC(=O)Nc1cc(S(=O)(=O)N2CCCCC2)ccc1N1CCN(C)CC1 | 16.9% (active)
COc1cccc2c1C(=O)c1c(O)c3c(c(O)c1C2=O)C[C@@](O)(C(=O)CO)C[C@@H]3O[C@H]1C[C@H](N)[C@H](O)[C@H](C)O1 | 3.66%
COc1ccc(/C=C2\Oc3cc(OCC(N)=O)ccc3C2=O)cc1OC | 6.98%
CN(C)c1ccc(/C=C/c2nc3ccccc3c(=O)[nH]2)cc1 | 9.5%
Oc1ccc2nnc3c(Br)cnn3c2c1 | 7.23%
CCOC(=O)/C(C#N)=N\Nc1cc(Cl)ccc1OC | 6.36%
Cc1cc(NS(C)(=O)=O)c(=O)n(Cc2cccc(F)c2)c1 | 0.31%
COC(=O)c1ccc(NC(=O)c2cccc(OC)c2)cc1 | 14.2% (active)
COCCNC(=O)[C@H]1C[C@@H]1[C@H](NP(=O)(c1ccccc1)c1ccccc1)c1ccccc1 | 3770% (active)
CCN1CCN(C2=CC3=CC(=C(C#N)C#N)CCC3CC2)CC1 (stereo unspecified) | 0.71%
Cc1ccc(S(=O)(=O)NCCCCCC(=O)Nc2ccccc2C)cc1 | 34.1% (active)
O=C1S/C(=C\c2ccc(N3CCOCC3)o2)C(=O)N1c1ccccc1 | 62.9% (active)
Cc1ccc(/C=C2/NC(=O)N(Cc3ccccc3F)C2=O)s1 | 7.33%
COc1ccccc1NC(=O)/C=C/C(=O)O | 9.02%
O=c1oc2c(O)cccc2cc1-c1nc2ccccc2[nH]1 | 8.93%
O[C@@H]1CN(C2CCCCC2)CC[C@H]1N1CCN(CCc2ccccc2)CC1 | 18.1% (active)
O=C(N/N=C\c1c(O)ccc2ccccc12)c1cncc(Br)c1 | 20% (active)
Cc1nnc(SCC(=O)NC(C)(C)C)n1C1CCCCC1 | 45% (active)
Clc1cccc(C[n+]2cc(-c3ccccc3)n3c2CCC3)c1 | 4.21%

SMILES | activation
CCN(C(=O)c1cc2ccccc2oc1=O)c1ccccc1 | 8.22%
Cc1cccn2c(=O)c(/C=C3\SC(=S)NC3=O)c(NCCCN3CCOCC3)nc12 | 63.9% (active)
Cc1ccc(Cn2c(Sc3nnc(C)s3)nc3c2c(=O)[nH]c(=O)n3C)cc1 | 108% (active)
COc1ccc(CNc2nn[nH]n2)cc1OC | 18.4% (active)
COc1ccc(C(=O)Nn2cnc3scc(-c4cccs4)c3c2=O)c(O)c1 | 29.8% (active)
CCOCCCNC(=S)NCCCNc1nc2c(C)cc(C)cc2cc1C#N | 7.25%
Cc1[nH]c(=S)c(C#N)c(C)c1CCC#N | 8.9%
O=C(NCc1ccco1)c1cccc2c1C(=O)c1ccc(N3CCCC3)cc1S2(=O)=O | 7.33%
O=C(NCCc1ccccc1)c1ccc(Cl)nc1 | 16.1% (active)
O=C(O)c1cc(NCc2ccc(F)cc2)ccc1N1CCOCC1 | 91.3% (active)
CN(C)c1ccc(/C=C/c2nc3ccccc3c(=O)n2-c2ccc(C(=O)O)cc2)cc1 | 2.26%
O=C(NCc1ccccc1Cl)c1ccc2nc[nH]c2c1 | 6.6%
CC(=O)Oc1ccc(NC(=O)Cc2ccccc2)c(C(=O)O)c1 | 34.2% (active)
COc1cc(OC)c(-c2c3cc(O)c(=O)cc-3oc3cc(O)c(O)cc23)cc1OC | 19.3% (active)
COc1cc(OC)cc(C(=O)N(Cc2ccco2)c2c(N)n(Cc3ccccc3)c(=O)[nH]c2=O)c1 | 7.79%
CSc1nnc(-c2ccc(S(=O)(=O)N3CCCC3)cc2)n1C | -0.41%
CC(C(=O)N1CCc2ccccc2C1)N1C(=O)c2ccccc2C1=O (stereo unspecified) | 2.65%
NC(=S)Nc1c(Cl)cccc1Cl | 1.18%
O=C(O)CN1C(=O)/C(=C\c2cn(CC(=O)N3CCOCC3)c3ccccc23)SC1=S | 16.6% (active)
COc1c(O)cccc1-c1nnn(CCC(=O)OCC(=O)c2ccccc2)n1 | 53.4% (active)
CCOC(=O)[C@H]1[C@H]2COc3ccccc3[C@@H]2N2C(=O)CN(Cc3ccc(C)cc3)C(=O)[C@@]12C | 8.95%

SMILES | activation
O=C1/C(=C\c2c(NCCOCCO)nc3ccccn3c2=O)SC(=S)N1Cc1ccco1 | 92.6% (active)
O=C1c2ccccc2-c2onc3ccc(N4CCCC4)c1c23 | 9.75%
CCCC[C@H]1COCCS(=O)(=O)N1Cc1ccc(F)cc1 | 0.38%
Cc1ccc(/C=C2\Oc3c(ccc(O)c3CN3CCN(C)CC3)C2=O)cc1 | 1.83%
Cc1c(C2Nc3ccccc3NC3=C2C(=O)CC(C)(C)C3)cnn1C (stereo unspecified) | 4.72%
Cc1ccc(C(C(=O)NC(C)(C)C)N(C(=O)c2csnn2)C2CC2)cc1 (stereo unspecified) | 100% (active)
Cc1n[nH]c(C)c1N1C(=O)c2cccc3c(N4CCCCCC4)ccc(c23)C1=O | 5.61%
CCCC(=O)NCCCc1nc2ccccc2n1C | 124% (active)
COCCn1c(=O)c2ccccc2c2ccccc2c1=O | 89% (active)
CCOc1ccc(NC(=O)/C(C#N)=C/c2ccc(N3CCCC3)c(C)c2)cc1 | 2.19%
COc1ccc(OC)c(C2=C/C(=C/c3ccccn3)C(=O)O2)c1 | 6.12%
COc1cc(NC(=O)CSc2nc3ccccc3n2-c2ccccc2)c(C)cc1[N+](=O)[O-] | 6.07%
CCOc1ccc(-c2nc3scc(-c4cccs4)c3c(=O)[nH]2)cc1 | 54.4% (active)
Cc1ccc(C(=O)/C=C/c2cn(CC(O)CN3CCOCC3)c3ccccc23)cc1 (stereo unspecified) | -2.05%
CC1CCC(C(C)C)C(OC(=O)Cn2c(-c3ccccc3)[n+](C)c3ccccc32)C1 (stereo unspecified) | 10.7%
Cc1ccc(NC(=O)COC(=O)c2csc3c2CCC(C)C3)cc1S(=O)(=O)N1CCCCC1 (stereo unspecified) | 3.56%
CC1(C)CC(=O)C=C(Nc2ccccc2N)C1 | 31.4% (active)
CCOC(=O)c1ccc[n+](CC(=O)Nc2cc(C(F)(F)F)ccc2Cl)c1 | 13% (active)
CCN1C(=O)/C(=C/c2ccc(N3CCCC3)cc2)NC1=S | 7.36%
